Test results published in ChEMBL document CHEMBL3045828, “An efficient method for the purification and characterization of nematicidal azadirachtins A, B, and H, using MPLC and ESIMS” (J Agric Food Chem, 2003).
Converted amounts (≈) assume the structure as drawn.

Tests used:
Athelia rolfsii [1] = assay: Fungicidal activity against Athelia rolfsii assessed as mycelial growth inhibition; assay type: functional; conditions: Agroathelia rolfsii; read-out: ED50 (the source's name)
Procedure, shortened: (§1)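 Poisoned food technique on potato-dextrose-agar. Fungi kept on PDA slants at 25 °C and subcultured before testing. A stock in acetone (65 mg/4 mL) was diluted into PDA to about 500, 250, 100, 25 and 5 mg/L; acetone was the control. A 5-mm fungal disk was placed centrally, 2 dishes per treatment, 26 (±2) °C until control growth was nearly complete (2-3 days). Colony diameter was measured in three directions, and % and corrected inhibition were calculated.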

Athelia rolfsii [2] = assay: Fungicidal activity against Athelia rolfsii assessed as mycelial growth inhibition applied as 60% powdery concentrate; assay type: functional; conditions: Agroathelia rolfsii; read-out: ED50 (the source's name); procedure, shortened: as §1
Athelia rolfsii [3] = assay: Fungicidal activity against Athelia rolfsii assessed as mycelial growth inhibition applied as 20% powdery concentrate; assay type: functional; conditions: Agroathelia rolfsii; read-out: ED50 (the source's name); procedure, shortened: as §1
Rhizoctonia solani [4] = assay: Fungicidal activity against Rhizoctonia solani assessed as mycelial growth inhibition applied as 90% powdery concentrate; assay type: functional; conditions: read-out: ED50 (the source's name); procedure, shortened: as §1
Rhizoctonia solani [5] = assay: Fungicidal activity against Rhizoctonia solani assessed as mycelial growth inhibition applied as 60% powdery concentrate; assay type: functional; conditions: read-out: ED50 (the source's name); procedure, shortened: as §1
Rhizoctonia solani [6] = assay: Fungicidal activity against Rhizoctonia solani assessed as mycelial growth inhibition applied as 20% powdery concentrate; assay type: functional; conditions: read-out: ED50 (the source's name); procedure, shortened: as §1
Rotylenchulus reniformis [7] = assay: Nematicidal activity against fourth-stage juvenile of Rotylenchulus reniformis (reniform nematode) assessed as juvenile immobility applied as 90% powdery concentrate after 72 hr by stereoscopic binocular microscopic analysis; assay type: functional, organism-based
Procedure, shortened: (§2)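 Juveniles came from a single-egg-mass culture maintained on cowpea in sterilized soil-sand. Exposed in Petri dishes, 3 per treatment, with water plus ethanol as control. Immobility scored by stereomicroscope at 72 h. Revival test: 48 h in distilled water, and revived juveniles were subtracted. Mortality was Abbott-corrected, with LC50 in ppm.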

Rotylenchulus reniformis [8] = assay: Nematicidal activity against fourth-stage juvenile of Rotylenchulus reniformis (reniform nematode) assessed as juvenile immobility applied as 60% powdery concentrate after 72 hr by stereoscopic binocular microscopic analysis; assay type: functional, organism-based; procedure, shortened: as §2
Caenorhabditis elegans [9] = assay: Nematicidal activity against Caenorhabditis elegans assessed as mortality applied as 20% powdery concentrate after 24 hr; assay type: functional
Procedure, shortened: (§3)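 C. elegans grown on NG agar carrying E. coli. 15-20 worms in 48 µL saline per well, 3 wells per treatment, plus 2 µL 50% DMSO with or without test material (200 ppm). Plates covered and kept in a humid chamber. Dead nematodes counted microscopically at 2, 4, 6 and 24 h.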

Caenorhabditis elegans [10] = assay: Nematicidal activity against Caenorhabditis elegans assessed as mortality at 200 ppm after 24 hr; assay type: functional; procedure, shortened: as §3
Rotylenchulus reniformis [11] = assay: Nematicidal activity against fourth-stage juvenile of Rotylenchulus reniformis (reniform nematode) assessed as juvenile immobility applied as 20% powdery concentrate after 72 hr by stereoscopic binocular microscopic analysis; assay type: functional, organism-based; procedure, shortened: as §2
Rhizoctonia solani [12] = assay: Fungicidal activity against Rhizoctonia solani assessed as mycelial growth inhibition; assay type: functional; conditions: read-out: ED50 (the source's name); procedure, shortened: as §1
Rotylenchulus reniformis [13] = assay: Nematicidal activity against fourth-stage juvenile of Rotylenchulus reniformis (reniform nematode) assessed as juvenile immobility after 72 hr by stereoscopic binocular microscopic analysis; assay type: functional, organism-based; procedure, shortened: as §2

Structure (SMILES) | EC50 (Athelia rolfsii [1]) [µg/mL] | EC50 (Athelia rolfsii [2]) [µg/mL] | EC50 (Athelia rolfsii [3]) [µg/mL] | EC50 (Rhizoctonia solani [4]) [µg/mL] | EC50 (Rhizoctonia solani [5]) [µg/mL] | EC50 (Rhizoctonia solani [6]) [µg/mL] | EC50 (Rotylenchulus reniformis [7]) [ppm] | EC50 (Rotylenchulus reniformis [8]) [ppm] | mortality (Caenorhabditis elegans [9]) [%] | mortality at 200 ppm (Caenorhabditis elegans [10]) [%] | EC50 (Rotylenchulus reniformis [11]) [ppm] | EC50 (Rhizoctonia solani [12]) [µg/mL] | EC50 (Rotylenchulus reniformis [13]) [ppm]
C/C=C(\C)C(=O)O[C@H]1C[C@@H](OC(C)=O)[C@@]2(C(=O)OC)CO[C@H]3[C@@H](O)[C@@](C)([C@]45O[C@@]4(C)[C@@H]4C[C@H]5O[C@@H]5OC=C[C@@]54O)[C@H]4[C@]1(CO[C@]4(O)C(=O)OC)[C@@H]32 [AZADIRACHTIN A] | 93.6 (≈ 130 µM) | 122 (≈ 169 µM) | 140 (≈ 195 µM) | 105 (≈ 145 µM) | 132 (≈ 183 µM) | 165 (≈ 229 µM) | 119.1 | 151.9 | 50 | 56 | 193.9 | – | –
C/C=C(\C)C(=O)O[C@@H]1C[C@H](O)[C@]23CO[C@H](C(=O)OC)[C@H]2[C@](C)([C@]24O[C@@]2(C)[C@H]2C[C@@H]4O[C@@H]4OC=C[C@@]42O)[C@H](O)[C@@H]2OC[C@@]1(C(=O)OC)[C@H]23 [AZADIRACHTIN B] | 76.2 (≈ 115 µM) | – | – | – | – | – | – | – | – | 64 | – | 85.9 (≈ 130 µM) | 96.6
C/C=C(\C)C(=O)O[C@H]1C[C@@H](OC(C)=O)[C@@]2(C(=O)OC)CO[C@H]3[C@@H](O)[C@@](C)([C@]45O[C@@]4(C)[C@H]4C[C@@H]5O[C@@H]5OC=C[C@@]54O)[C@@H]4[C@H](O)OC[C@@]14[C@@H]32 [AZADIRACHTIN H] | 43.9 (≈ 66.2 µM) | – | – | – | – | – | – | – | – | 65 | – | 63.7 (≈ 96.1 µM) | 141.2
